The values that follow come from PMC9076653 (RSC Advances, 2019).

Data set [1] relates to SW480. As to the kind of experiment: MTT cell growth inhibition assay, SW480. Format: cell-based. To be noted: Homo sapiens, SW480, 72 h, read-out: IC50 SW480. In a few lines: (§1)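 MTT assay. Seeding per well was 3 × 10^3 for cancer cells, 4 × 10^3 for HUVEC and 8 × 10^3 for HL7702. Test compound was added after adherence and incubated 72 h. MTT (5 mg mL−1 stock) was added for a further 4 h at 37 °C, formazan was dissolved in DMSO, and absorbance was read at 570 nm. Inhibition was calculated relative to controls, and IC50 is the concentration giving 50% growth inhibition.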

The test system of data set [2] is MDA-MB-231. As to the kind of experiment: MTT cell growth inhibition assay, MDA-MB-231. Format: cell-based. The settings on record: Homo sapiens, MDA-MB-231, 72 h, read-out: IC50 MDA-MB-231. In a few lines: as §1
In data set [3] the test system is HeLa. Kind of data set: MTT cell growth inhibition assay, HeLa. Format: cell-based. To be noted: Homo sapiens, 72 h, read-out: IC50 HeLa. An outline of the steps:
as §1

Data set [4] concerns MDA-MB-231 xenograft. As to the kind of experiment: In vivo antitumor assay, MDA-MB-231 xenograft model. Set-up: species or system nude mice. The settings on record: 10 mg kg^−1 via caudal vein every three days, 15 days. In a few lines:
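Female athymic nude mice (6–7 weeks) first received 5 × 10^6 logarithmic-phase MDA-MB-231 cells s.c. in physiological saline. After two weeks, tumour fragments were implanted into the right flank. At a mean tumour volume of 100 mm3, mice were randomised (6 per group) and dosed 10 mg kg−1 via the tail vein every three days for 15 days. Vehicle was 5% glucose with 1% DMSO and 2% lecithin; a reference Hsp90 inhibitor served as positive control. Calipers were used every three days, with V = length × width²/2. TGI came from final tumour weights, and T/C from mean RTV (Vt/V0). Student's two-tailed t test was used, P < 0.05.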

Data set [5] has as its system HUVEC. Kind of data set: MTT cell growth inhibition assay, HUVEC. It is filed as cell-based. To be noted: Homo sapiens, 72 h, read-out: IC50 HUVEC. In a few lines:
as §1

Data set [6] has as its system A431. Kind of data set: MTT cell growth inhibition assay, A431. Format: cell-based. To be noted: Homo sapiens, A-431, 72 h, read-out: IC50 A431. In a few lines:
as §1

In data set [7] the test system is HepG2. Kind of data set: MTT cell growth inhibition assay, HepG2. Format: cell-based. The settings on record: Homo sapiens, HepG2, 72 h, read-out: IC50 HepG2. An outline of the steps: as §1
Data set [8] deals with HL7702. As to the kind of experiment: MTT cell growth inhibition assay, HL7702. It is filed as cell-based. To be noted: Homo sapiens, L02, 72 h, read-out: IC50 HL7702. An outline of the steps:
as §1

Data set [9] deals with BGC-823. As to the kind of experiment: MTT cell growth inhibition assay, BGC-823. Format: cell-based. The settings on record: Homo sapiens, BGC-823, 72 h, read-out: IC50 BGC-823. An outline of the steps:
as §1

For data set [10], the system named is A549. Kind of data set: MTT cell growth inhibition assay, A549. Format: cell-based. The settings on record: Homo sapiens, A549, 72 h, read-out: IC50 A549. An outline of the steps: as §1
For data set [11], the system named is Hsp90 client proteins (Her2, AKT, CDK4) and Hsp70 in MDA-MB 231 cells. Kind of data set: Western blot assay of Hsp90 inhibition in cellular system. Format: cell-based, human. To be noted: 0.5 μM. An outline of the steps:
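MDA-MB 231 cells were treated with or without test compound over different time courses. Cells were lysed in ice-cold Tris-HCl (pH 7.4) buffer with Triton, EDTA/EGTA, phosphatase and protease inhibitors, then boiled 10 min in SDS loading buffer. Proteins were separated by 8–12% SDS-PAGE and transferred to PVDF. Membranes were blocked in 5% BSA in PBS-Tween for 1 h, incubated with primary antibodies overnight at 4 °C, and detected with peroxidase-conjugated anti-rabbit or anti-mouse secondary antibodies and ECL.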
Background: Immunoblotting shows a protein as a band on a membrane.

Data set [12] is described as follows: In vivo hepatotoxicity assay. On the set-up: species or system Kunming mice. The settings on record: mice. An outline of the steps: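 Female Kunming mice (4–6 weeks) were randomised into three groups of three: vehicle control, or test compound or parent ansamycin at 10 mg kg−1. They were injected once daily for three consecutive days. Serum AST and ALT were then measured with spectrophotometric kits and reported in U L−1.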

[13] abbreviates: 10 mg kg^−1, injected once a day for three days, blood serum.

Where “and” joins values, the source holds several entries; their conditions need not be identical. Equal entries are not always repeated.

Broadly, the IC50 is the concentration that inhibits the measured activity by half. Usually T/C stands for the result in the treated group divided by that in the control group, in per cent. As usually defined, the TGI is the reduction of tumour growth relative to the control group. Lower therefore signals little slowing of growth. As for `C=CCNC1=C2C[C@@H](C)C[C@H](OC)[C@H](O)[C@@H](C)/C=C(\C)[C@H](OC(N)=O)[C@@H](OC)/C=C\C=C(/C)C(=O)NC(=CC1=O)C2=O` [Compound 17-AAG, 17-allylamino-17-demethoxygeldanamycin], the concentration for half-maximal inhibition (IC50) in data set [1] stood at 614 ± 85 nM; in data set [2], 324 ± 76 nM; in data set [3], 112 ± 18 nM; in data set [5] it was 271 ± 38 nM; in [6], 72 ± 4 nM; in [7], 82 ± 16 nM. The IC50 in [8] stood at 105 ± 7 nM; in data set [9], 725 ± 99 nM; in [10], 87 ± 6 nM. In data set [4] (relative tumor volume), the T/C is 41.9% and 41.9 ± 11.3%. Also, the TGI in [4] (tumor weight) was 55.1% and 55.1 ± 5.5%. Moreover, the “levels of Hsp70” value in data set [11] is listed as “markedly increased”.
In the case of `COC1=C2C[C@@H](C)C[C@H](OC)[C@H](O)[C@@H](C)/C=C(\C)[C@H](OC(N)=O)[C@@H](OC)/C=C\C=C(/C)C(=O)NC(=CC1=O)C2=O` [GA, Geldanamycin], the IC50 in data set [1] stood at 298 ± 34 nM; in data set [2], 59 ± 13 nM; in [3], 731 ± 53 nM; in data set [5], 18 ± 3 nM; in data set [6], 45 ± 6 nM; in data set [7], 45 ± 7 nM. The results for the IC50 in data set [8], in data set [9] and in data set [10] were 133 ± 20 nM, 40 ± 8 nM and 91 ± 7 nM, respectively. For the same compound, the ALT in data set [12] (setting [13]) was 273.0 ± 25.3 U L^−1. In data set [12] (setting [13]), this compound displayed an AST of 317.2 ± 39.1 U L^−1. The “AST and ALT levels versus vehicle control group” value in data set [12] (10 mg kg^−1, three days) is given as “significantly higher”. For the same compound, the “levels of Hsp70” value in data set [11] is on record as “markedly increased”.
